According to ChEMBL document CHEMBL1145088, “Ascochlorin derivatives as ligands for nuclear hormone receptors” (J Med Chem, 2003):

Experiments:
U2OS (Homo sapiens) = assay: Concentration required for inhibition of U2OS cell growth
[1] = molecular target: T1, Nuclear receptor subfamily 1 group I member 2 (Homo sapiens, UniProt O75469); assay: Minimum effective concentration required to activate pregnane X receptor (PXR)
T1 sequence (O75469 whole entry): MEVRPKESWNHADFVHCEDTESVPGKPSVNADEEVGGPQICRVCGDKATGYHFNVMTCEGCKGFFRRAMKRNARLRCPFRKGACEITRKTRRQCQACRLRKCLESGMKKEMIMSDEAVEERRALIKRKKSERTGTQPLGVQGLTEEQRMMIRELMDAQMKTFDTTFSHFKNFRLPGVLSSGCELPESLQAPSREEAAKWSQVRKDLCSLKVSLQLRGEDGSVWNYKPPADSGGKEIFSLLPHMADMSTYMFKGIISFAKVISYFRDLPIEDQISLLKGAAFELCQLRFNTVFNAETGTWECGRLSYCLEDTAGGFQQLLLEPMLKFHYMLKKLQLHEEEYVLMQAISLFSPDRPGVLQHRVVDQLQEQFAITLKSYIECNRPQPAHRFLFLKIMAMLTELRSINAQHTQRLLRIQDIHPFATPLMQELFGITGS

Estrogen receptor beta = Estrogen receptor beta (Homo sapiens, UniProt Q92731); assay: Minimum effective concentration required to activate Estrogen receptor 2 (ER beta); Not detected
Sequence of Estrogen receptor beta (Q92731 whole entry): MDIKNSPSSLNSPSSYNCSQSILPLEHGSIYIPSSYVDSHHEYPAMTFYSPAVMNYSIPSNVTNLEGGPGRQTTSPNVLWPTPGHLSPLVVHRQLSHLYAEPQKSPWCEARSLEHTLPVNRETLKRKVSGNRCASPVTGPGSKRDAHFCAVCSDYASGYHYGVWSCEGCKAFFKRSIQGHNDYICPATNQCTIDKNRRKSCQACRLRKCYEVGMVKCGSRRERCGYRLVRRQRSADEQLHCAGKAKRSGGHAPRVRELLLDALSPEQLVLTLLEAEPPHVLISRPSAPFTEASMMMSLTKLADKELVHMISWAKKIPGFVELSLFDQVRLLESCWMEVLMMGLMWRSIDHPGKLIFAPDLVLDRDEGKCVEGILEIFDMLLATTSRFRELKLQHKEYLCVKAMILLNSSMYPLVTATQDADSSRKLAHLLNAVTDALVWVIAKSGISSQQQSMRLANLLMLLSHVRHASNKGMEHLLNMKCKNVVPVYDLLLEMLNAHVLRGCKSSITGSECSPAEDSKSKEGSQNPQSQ

Estrogen receptor = molecular target: T2, Estrogen receptor (Homo sapiens, UniProt P03372); assay: Minimum effective concentration required to activate Estrogen receptor 1 (ER alpha); Not detected
T2 sequence (P03372 whole entry): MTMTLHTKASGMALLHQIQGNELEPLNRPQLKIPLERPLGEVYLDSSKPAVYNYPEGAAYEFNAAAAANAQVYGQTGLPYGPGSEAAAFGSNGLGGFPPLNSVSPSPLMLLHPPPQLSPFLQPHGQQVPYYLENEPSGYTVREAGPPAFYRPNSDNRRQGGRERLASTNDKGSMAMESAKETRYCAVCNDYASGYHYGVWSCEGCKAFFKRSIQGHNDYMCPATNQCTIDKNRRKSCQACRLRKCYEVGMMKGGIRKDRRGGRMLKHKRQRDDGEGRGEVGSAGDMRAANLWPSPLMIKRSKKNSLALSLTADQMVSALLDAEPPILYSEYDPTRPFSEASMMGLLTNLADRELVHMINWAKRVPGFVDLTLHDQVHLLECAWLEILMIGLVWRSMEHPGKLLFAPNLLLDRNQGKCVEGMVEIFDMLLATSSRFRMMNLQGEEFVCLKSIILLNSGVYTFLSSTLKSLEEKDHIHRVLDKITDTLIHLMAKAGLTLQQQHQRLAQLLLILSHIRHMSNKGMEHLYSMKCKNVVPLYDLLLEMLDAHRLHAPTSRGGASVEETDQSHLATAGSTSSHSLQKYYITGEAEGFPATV

[2] = molecular target: T3, Peroxisome proliferator-activated receptor gamma (Homo sapiens) (UniProt P37231); assay: Minimum effective concentration required to inhibit Peroxisome proliferator activated receptor gamma (PPAR gamma)
T3 sequence (whole entry): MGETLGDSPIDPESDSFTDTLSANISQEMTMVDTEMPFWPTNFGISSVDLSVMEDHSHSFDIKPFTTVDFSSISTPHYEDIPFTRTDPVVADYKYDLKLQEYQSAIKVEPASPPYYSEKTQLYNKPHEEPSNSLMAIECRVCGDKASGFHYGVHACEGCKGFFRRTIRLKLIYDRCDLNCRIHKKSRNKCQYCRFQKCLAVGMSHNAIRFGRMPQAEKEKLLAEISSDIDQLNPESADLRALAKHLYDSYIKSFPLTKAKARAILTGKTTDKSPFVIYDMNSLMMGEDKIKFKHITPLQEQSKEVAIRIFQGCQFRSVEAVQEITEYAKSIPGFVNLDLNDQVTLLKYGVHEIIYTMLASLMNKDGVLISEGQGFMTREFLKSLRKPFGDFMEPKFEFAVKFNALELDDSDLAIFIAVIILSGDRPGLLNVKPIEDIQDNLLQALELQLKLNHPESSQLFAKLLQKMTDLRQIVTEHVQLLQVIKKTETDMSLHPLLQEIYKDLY

[3] = molecular target: T1, Nuclear receptor subfamily 1 group I member 2; assay: Minimum effective concentration required to inhibit pregnane X receptor (PXR)
Outline: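 U2OS cells (1 × 10^6 per 10 cm dish) were calcium-phosphate transfected with the receptor expression vector (2 µg; Gal4 fusions for PXR and PPARα), the matching reporter (4 µg) and pCMV-β-galactosidase (4 µg). They were cultured 12 h, PBS-washed, given fresh medium 4 h, trypsinized and exposed to drugs 20 h. Luciferase/CAT activity normalized to β-galactosidase as stimulation index; triplicate cultures.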

[4] = molecular target: T3, Peroxisome proliferator-activated receptor gamma (Homo sapiens); assay: Minimum effective concentration required to activate Peroxisome proliferator activated receptor gamma (PPAR gamma)

SMILES	IC50 (U2OS (Homo sapiens))	MEC [1]	MEC (Estrogen receptor beta)	MEC (Estrogen receptor)	MEC [2]	MEC [3]	MEC [4]
C/C(=C\Cc1c(O)c(C=O)c(C)c(Cl)c1OCC(=O)O)CC/C=C(\C)[C@@H]1CC(=O)C(C)(C)O1	32 µM	30 µM	Not Active	Not Active			
COc1c(C=O)c(C)c(Cl)c(OC(=O)c2ccccn2)c1C/C=C(C)/C=C/[C@@]1(C)[C@H](C)CCC(=O)[C@@H]1C					30 µM	1 µM	
Cc1c(C=O)cc2c(c1Cl)OC(C)(/C=C/[C@]1(C)C(C)C(=O)CC[C@H]1C)CC2 (some centres not stated)	18 µM	1 µM	Not Active	Not Active			
COc1c(C=O)c(C)c(Cl)c(OC(=O)c2ccncc2)c1C/C=C(C)/C=C/[C@@]1(C)[C@H](C)CCC(=O)[C@@H]1C					0.3 µM	3 µM	
COc1c(C=O)c(C)c(Cl)c(OC(=O)c2cccnc2)c1C/C=C(C)/C=C/[C@@]1(C)[C@H](C)CCC(=O)[C@@H]1C	37 µM	10 µM	Not Active	Not Active			100 µM
COc1c(C=O)c(C)c(Cl)c(O)c1C/C=C(C)/C=C/[C@@]1(C)[C@H](C)CCC(=O)[C@@H]1C	5.6 µM	1 µM	Not Active	Not Active			10 µM
C/C(=C\Cc1c(O)c(Cl)c(C)c(C=O)c1O)CC/C=C(\C)[C@@H]1CC(=O)C(C)(C)O1 [ASCOFURANONE]	3.2 µM	3 µM	Not Active	Not Active			
CC(/C=C/[C@@]1(C)[C@H](C)CCC(=O)[C@@H]1C)=C\Cc1c(O)c(C=O)c(C)c(Cl)c1OC(=O)c1ccccn1					3 µM	1 µM	
COc1c(C=O)c(C)c(Cl)c(O)c1C/C=C(\C)CC/C=C(\C)[C@@H]1CC(=O)C(C)(C)O1	18 µM	1 µM	Not Active	Not Active			30 µM
COc1c(Cl)c(C)c(C(=O)O)c(OC)c1C/C=C(C)/C=C/[C@@]1(C)[C@H](C)CCC(=O)[C@@H]1C	56 µM	1 µM	Not Active	Not Active			
Cc1c(Cl)c(O)c2c(c1C=O)OC(C)(/C=C/[C@]1(C)C(C)C(=O)CC[C@H]1C)CC2 (some centres not stated)	56 µM	3 µM	Not Active	Not Active			
COc1c(C=O)c(C)c(Cl)c(OCC(=O)O)c1C/C=C(C)/C=C/[C@@]1(C)[C@H](C)CCC(=O)[C@@H]1C	56 µM	3 µM	Not Active	Not Active			3 µM
CC(/C=C/[C@@]1(C)[C@H](C)CCC(=O)[C@@H]1C)=C\Cc1c(O)c(C=O)c(C)c(Cl)c1OCC(=O)O	56 µM	30 µM	Not Active	Not Active			30 µM
Cc1c(Cl)c2c(c(O)c1C=O)CC(CC(C)(O)/C=C/[C@@]1(C)[C@H](C)CCC3(OCCO3)[C@@H]1C)O2 (some centres not stated)	18 µM	3 µM	Not Active	Not Active			

Next, values leading:

IC50 (U2OS (Homo sapiens))	MEC [1]	MEC (Estrogen receptor beta)	MEC (Estrogen receptor)	MEC [2]	MEC [3]	MEC [4]	SMILES
0.6 µM	1 µM	Not Active	Not Active			10 µM	CC(/C=C/[C@@]1(C)[C@H](C)CCC(=O)[C@@H]1C)=C\Cc1c(O)c(C=O)c(C)c(Cl)c1OC(=O)CCCC(=O)O
5.6 µM	1 µM	Not Active	Not Active				COc1c(Cl)c(C)c(C=O)c(O)c1C/C=C(\C)CC/C=C(\C)[C@@H]1CC(=O)C(C)(C)O1
10 µM	10 µM	Not Active	Not Active				C/C(=C\Cc1c(O)c(C=O)c(C)c(Cl)c1OC(=O)c1ccncc1)CC/C=C(\C)[C@@H]1CC(=O)C(C)(C)O1
3.2 µM	1 µM	Not Active	Not Active			3 µM	CCOC(=O)COc1c(Cl)c(C)c(C=O)c(OC)c1C/C=C(C)/C=C/[C@@]1(C)[C@H](C)CCC(=O)[C@@H]1C
10 µM	10 µM	Not Active	Not Active				C/C(=C\Cc1c(O)c(C=O)c(C)c(Cl)c1OC(=O)c1cccnc1)CC/C=C(\C)[C@@H]1CC(=O)C(C)(C)O1
10 µM	1 µM	Not Active	Not Active			10 µM	CC(/C=C/[C@@]1(C)[C@H](C)CCC(=O)[C@@H]1C)=C\Cc1c(O)c(C=O)c(C)c(Cl)c1OC(=O)c1ccncc1
10 µM	1 µM	Not Active	Not Active				COc1c(C=O)c(C)c(Cl)c(OC(C)=O)c1C/C=C(\C)CC/C=C(\C)[C@@H]1CC(=O)C(C)(C)O1
4.7 µM	3 µM	Not Active	Not Active			10 µM	CC(/C=C/[C@@]1(C)[C@H](C)CCC(=O)[C@@H]1C)=C\Cc1c(O)c(C=O)c(C)c(Cl)c1OC(=O)c1cccnc1
3.2 µM	10 µM	Not Active	Not Active				C/C(=C\Cc1c(O)c(C=O)c(C)c(Cl)c1OC(=O)CCCC(=O)O)CC/C=C(\C)[C@@H]1CC(=O)C(C)(C)O1
10 µM	1 µM	Not Active	Not Active				CC(=O)Oc1c(Cl)c(C)c(C=O)c(O)c1C/C=C(\C)CC/C=C(\C)[C@@H]1CC(=O)C(C)(C)O1
10 µM	1 µM	Not Active	Not Active				COc1c(Cl)c(C)c(C=O)c(OC)c1CC1OC1(C)/C=C/[C@@]1(C)[C@H](C)CCC(=O)[C@@H]1C (some centres not stated)
1.8 µM	1 µM	Not Active	Not Active				COc1c(Cl)c(C)c(C=O)c(O)c1C/C=C(C)/C=C/[C@@]1(C)[C@H](C)CCC(=O)[C@@H]1C
